Laboratory results taken from PubChem BioAssay AID588704 (Broad Institute, 2011).
Active and inactive are the calls of the source.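 How the source made its calls: active means strong luminescence drop, meaning toxicity to breast epithelial cells with E-cadherin silenced, a stem-like cancer model; inactive means the rest.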

How the values were obtained:
[1] = system: HMLE_shECad viability, CellTiter-Glo luminescence, 72 h; assay: HMLE_shECad cancer stem cell-like viability inhibition, dose response, CellTiter-Glo luminescence, dry powder (AID 588704)
Procedure, shortened: (§1)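 Assay system – EMT-induced HMLE_shECad cancer stem cell-like cells · Compound – concentration series, 0.010–32 µM final · Timing – 72 h compound exposure, dosing at 24 h · Detection – luminescent ATP assay (CellTiter-Glo) · Control set – DMSO-only wells · Repeats – duplicate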

[2] = as above; conditions: HMLE_shECad viability, CellTiter-Glo luminescence, 72 h
Procedure, shortened: as §1

Row | SMILES | AC50 [1] | outcome [2]
1 | Cc1cc(Cl)ccc1OCC(=O)N/N=C/c1ccc[nH]1 | 4580 nM | –
2 | O=C(COc1cc(Cl)ccc1Cl)N/N=C/c1ccc[nH]1 | 930 nM | –
3 | CC(C)(C)c1ccc2c(c1)OC(C(=O)N/N=C/c1ccc[nH]1)CO2 (configuration not stated) | 3480 nM | –
4 | O=C(COc1ccc(Cl)cc1Cl)N/N=C/c1cnc[nH]1 | – | inactive
5 | O=C(COc1c(Cl)cc(Cl)cc1Cl)N/N=C/c1ccc[nH]1 | 470 nM | –
6 | O=C(COc1ccc(Cl)cc1Cl)N/N=C/c1ccc[nH]1 | 3390 nM | –
7 | O=C(N/N=C/c1ccc[nH]1)c1cc2ccccc2o1 | 2460 nM | –
